Key:
[1] = test system: Mycobacterium tuberculosis; assay: Inhibition of multidrug resistance efflux pump in Mycobacterium tuberculosis H37Rv assessed as amikacin MIC at 256 ug/ml after 7 days by two-dimensional broth microdilution checkerboard assay; details: 168 h
Outline: (§1)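 M. tuberculosis H37Rv two-dimensional broth microdilution checkerboard. MICs of INH, RIF, AMK, OFX or EtBr were determined without and with graded sub-inhibitory compound concentrations, starting at ½ MIC. Where MIC was undeterminable, the highest concentration still permitting growth was taken as ½ MIC. FIC = MIC of antibacterial in combination / MIC alone. FIC ≤0.25 was scored as synergism and ≥2 as antagonism.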

[2] = test system: Mycobacterium tuberculosis; assay: Inhibition of multidrug resistance efflux pump in Mycobacterium tuberculosis H37Rv assessed as amikacin MIC at 128 ug/ml after 7 days by two-dimensional broth microdilution checkerboard assay; details: 168 h
[3] = test system: Mycobacterium tuberculosis; assay: Inhibition of multidrug resistance efflux pump in Mycobacterium tuberculosis H37Rv assessed as amikacin MIC at 64 ug/ml after 7 days by two-dimensional broth microdilution checkerboard assay; details: 168 h
[4] = test system: Mycobacterium tuberculosis; assay: Inhibition of multidrug resistance efflux pump in Mycobacterium tuberculosis H37Rv assessed as amikacin MIC at 32 ug/ml after 7 days by two-dimensional broth microdilution checkerboard assay; details: 168 h
[5] = test system: Mycobacterium tuberculosis; assay: Inhibition of multidrug resistance efflux pump in Mycobacterium tuberculosis H37Rv assessed as amikacin MIC at 16 ug/ml after 7 days by two-dimensional broth microdilution checkerboard assay; details: 168 h
[6] = test system: Mycobacterium tuberculosis; assay: Inhibition of multidrug resistance efflux pump in Mycobacterium tuberculosis H37Rv assessed as amikacin MIC at 8 ug/ml after 7 days by two-dimensional broth microdilution checkerboard assay; details: 168 h
[7] = test system: Mycobacterium tuberculosis; assay: Inhibition of multidrug resistance efflux pump in Mycobacterium tuberculosis H37Rv assessed as ofloxacin MIC at 128 ug/ml after 7 days by two-dimensional broth microdilution checkerboard assay; details: 168 h
[8] = test system: Mycobacterium tuberculosis; assay: Inhibition of multidrug resistance efflux pump in Mycobacterium tuberculosis H37Rv assessed as ofloxacin MIC at 64 ug/ml after 7 days by two-dimensional broth microdilution checkerboard assay; details: 168 h
[9] = test system: Mycobacterium tuberculosis; assay: Inhibition of multidrug resistance efflux pump in Mycobacterium tuberculosis H37Rv assessed as ofloxacin MIC at 32 ug/ml after 7 days by two-dimensional broth microdilution checkerboard assay; details: 168 h
[10] = test system: Mycobacterium tuberculosis; assay: Inhibition of multidrug resistance efflux pump in Mycobacterium tuberculosis H37Rv assessed as ofloxacin MIC at 16 ug/ml after 7 days by two-dimensional broth microdilution checkerboard assay; details: 168 h
[11] = test system: Mycobacterium tuberculosis; assay: Inhibition of multidrug resistance efflux pump in Mycobacterium tuberculosis H37Rv assessed as ofloxacin MIC at 8 ug/ml after 7 days by two-dimensional broth microdilution checkerboard assay; details: 168 h
[12] = test system: Mycobacterium tuberculosis; assay: Inhibition of multidrug resistance efflux pump in Mycobacterium tuberculosis H37Rv assessed as ofloxacin MIC at 4 ug/ml after 7 days by two-dimensional broth microdilution checkerboard assay; details: 168 h
[13] = test system: Mycobacterium tuberculosis; assay: Inhibition of multidrug resistance efflux pump in Mycobacterium tuberculosis H37Rv assessed as ethidium bromide MIC at 256 ug/ml after 7 days by two-dimensional broth microdilution checkerboard assay; details: 168 h
[14] = test system: Mycobacterium tuberculosis; assay: Inhibition of multidrug resistance efflux pump in Mycobacterium tuberculosis H37Rv assessed as ethidium bromide MIC at 128 ug/ml after 7 days by two-dimensional broth microdilution checkerboard assay; details: 168 h
[15] = test system: Mycobacterium tuberculosis; assay: Inhibition of multidrug resistance efflux pump in Mycobacterium tuberculosis H37Rv assessed as ethidium bromide MIC at 64 ug/ml after 7 days by two-dimensional broth microdilution checkerboard assay; details: 168 h
[16] = test system: Mycobacterium tuberculosis; assay: Inhibition of multidrug resistance efflux pump in Mycobacterium tuberculosis H37Rv assessed as ethidium bromide MIC at 32 ug/ml after 7 days by two-dimensional broth microdilution checkerboard assay; details: 168 h
[17] = test system: Mycobacterium tuberculosis; assay: Inhibition of multidrug resistance efflux pump in Mycobacterium tuberculosis H37Rv assessed as ethidium bromide MIC at 16 ug/ml after 7 days by two-dimensional broth microdilution checkerboard assay; details: 168 h
[18] = test system: Mycobacterium tuberculosis; assay: Inhibition of multidrug resistance efflux pump in Mycobacterium tuberculosis H37Rv assessed as ethidium bromide MIC at 8 ug/ml after 7 days by two-dimensional broth microdilution checkerboard assay; details: 168 h
[19] = test system: Mycobacterium tuberculosis; assay: Inhibition of multidrug resistance efflux pump in Mycobacterium tuberculosis H37Rv assessed as ethidium bromide MIC at 4 ug/ml after 7 days by two-dimensional broth microdilution checkerboard assay; details: 168 h
[20] = test system: Mycobacterium tuberculosis; assay: Inhibition of multidrug resistance efflux pump in Mycobacterium tuberculosis H37Rv assessed as reduction in rifampin MIC at 256 ug/ml after 7 days by two-dimensional broth microdilution checkerboard assay; outline: as §1
[21] = test system: Mycobacterium tuberculosis H37Rv; assay: Ratio of thioridazine to compound for Inhibition of multidrug resistance efflux pump in Mycobacterium tuberculosis H37Rv using ethidium bromide as substrate assessed as relative final fluorescence at 1/2 MIC by real-time fluorometry
Outline: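 H37Rv cells were loaded with EtBr at 0.5 µg/mL with test compound at ½ MIC. Where the MIC exceeded the testable range, the last determinable concentration was taken as ½ MIC. EtBr retention was followed by real-time fluorometry and expressed as relative final fluorescence (RFF), with verapamil and thioridazine as controls.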

[22] = test system: Mycobacterium tuberculosis; assay: Inhibition of multidrug resistance efflux pump in Mycobacterium tuberculosis H37Rv assessed as isoniazid MIC at 256 ug/ml after 7 days by two-dimensional broth microdilution checkerboard assay; details: 168 h; outline: as §1
[23] = test system: Mycobacterium tuberculosis; assay: Inhibition of multidrug resistance efflux pump in Mycobacterium tuberculosis H37Rv assessed as isoniazid MIC at 64 ug/ml after 7 days by two-dimensional broth microdilution checkerboard assay; details: 168 h
[24] = test system: Mycobacterium tuberculosis; assay: Inhibition of multidrug resistance efflux pump in Mycobacterium tuberculosis H37Rv assessed as isoniazid MIC at 16 ug/ml after 7 days by two-dimensional broth microdilution checkerboard assay; details: 168 h
[25] = test system: Mycobacterium tuberculosis; assay: Inhibition of multidrug resistance efflux pump in Mycobacterium tuberculosis H37Rv assessed as isoniazid MIC at 4 ug/ml after 7 days by two-dimensional broth microdilution checkerboard assay; details: 168 h
[26] = test system: Mycobacterium tuberculosis; assay: Inhibition of multidrug resistance efflux pump in Mycobacterium tuberculosis H37Rv assessed as rifampin MIC at 256 ug/ml after 7 days by two-dimensional broth microdilution checkerboard assay; details: 168 h; outline: as §1
[27] = test system: Mycobacterium tuberculosis; assay: Inhibition of multidrug resistance efflux pump in Mycobacterium tuberculosis H37Rv assessed as rifampin MIC at 128 ug/ml after 7 days by two-dimensional broth microdilution checkerboard assay; details: 168 h
[28] = test system: Mycobacterium tuberculosis; assay: Inhibition of multidrug resistance efflux pump in Mycobacterium tuberculosis H37Rv assessed as rifampin MIC at 32 ug/ml after 7 days by two-dimensional broth microdilution checkerboard assay; details: 168 h
[29] = test system: Mycobacterium tuberculosis; assay: Inhibition of multidrug resistance efflux pump in Mycobacterium tuberculosis H37Rv assessed as rifampin MIC at 16 ug/ml after 7 days by two-dimensional broth microdilution checkerboard assay; details: 168 h
[30] = test system: Mycobacterium tuberculosis; assay: Inhibition of multidrug resistance efflux pump in Mycobacterium tuberculosis H37Rv assessed as rifampin MIC at 8 ug/ml after 7 days by two-dimensional broth microdilution checkerboard assay; details: 168 h
[31] = test system: Mycobacterium tuberculosis; assay: Inhibition of multidrug resistance efflux pump in Mycobacterium tuberculosis H37Rv assessed as rifampin MIC at 4 ug/ml after 7 days by two-dimensional broth microdilution checkerboard assay; details: 168 h
[32] = test system: Mycobacterium tuberculosis; assay: Inhibition of multidrug resistance efflux pump in Mycobacterium tuberculosis H37Rv assessed as reduction in rifampin MIC at 32 ug/ml after 7 days by two-dimensional broth microdilution checkerboard assay; outline: as §1

Row | SMILES | MIC [3] | MIC [4] | MIC [5] | MIC [6] | MIC [8] | MIC [9] | MIC [10] | MIC [11] | MIC [12] | MIC [15] | MIC [16] | MIC [17] | MIC [18] | MIC [19] | MIC [23] | MIC [24] | MIC [25] | MIC [28] | MIC [29] | MIC [30] | further results
1 | CN1CCCCC1CCn1cnc2ccccc21 (racemic) | 1 µg/mL | 1 µg/mL | 1 µg/mL | 1 µg/mL | 1 µg/mL | 1 µg/mL | 1 µg/mL | 1 µg/mL | 1 µg/mL | 12.5 µg/mL | 12.5 µg/mL | 12.5 µg/mL | 12.5 µg/mL | 12.5 µg/mL | 100 ng/mL | 0.1 µg/mL | 0.1 µg/mL | 0.5 µg/mL | 0.5 µg/mL | 0.5 µg/mL | MIC [1]: < 0.0156 µg/mL; MIC [2]: 1 µg/mL; MIC [7]: 1 µg/mL; MIC [13]: < 0.195 µg/mL; MIC [14]: 12.5 µg/mL; fold change (FC) [20]: >64; Ratio IC50 [21]: 2; MIC [22]: < 0.00078 µg/mL; MIC [26]: < 0.0156 µg/mL; MIC [27]: 0.5 µg/mL; MIC [31]: 0.5 µg/mL
2 | CN1CCCCC1CCn1ccc2ccc(Br)cc21 (racemic) | > 0.0156 µg/mL | 1 µg/mL | 1 µg/mL | 1 µg/mL | < 0.0156 µg/mL | 1 µg/mL | 1 µg/mL | 1 µg/mL | 1 µg/mL | 1.56 µg/mL | 6.25 µg/mL | 12.5 µg/mL | 12.5 µg/mL | 12.5 µg/mL | 50 ng/mL | 0.1 µg/mL | 0.1 µg/mL | 0.0312 µg/mL | 0.0625 µg/mL | 0.25 µg/mL | MIC [1]: < 0.0156 µg/mL; MIC [2]: < 0.0156 µg/mL; MIC [7]: < 0.0156 µg/mL; MIC [13]: < 0.195 µg/mL; MIC [14]: < 0.195 µg/mL; fold change (FC) [20]: >164; fold change (FC) [32]: 32; Ratio IC50 [21]: 2; MIC [22]: < 0.00078 µg/mL; MIC [26]: < 0.0156 µg/mL; MIC [27]: < 0.0156 µg/mL; MIC [31]: 0.5 µg/mL
3 | CN1CCCCC1CCn1c2ccccc2c2ccccc21 (racemic) | < 0.0156 µg/mL | 0.625 µg/mL | 1 µg/mL | 1 µg/mL | < 0.0156 µg/mL | 1 µg/mL | 1 µg/mL | 1 µg/mL | 1 µg/mL | < 0.195 µg/mL | 1.56 µg/mL | 6.25 µg/mL | 12.5 µg/mL | 12.5 µg/mL | < 0.078 ng/mL | 0.1 µg/mL | 0.1 µg/mL | 0.0625 µg/mL | 0.5 µg/mL | 0.5 µg/mL | fold change (FC) [32]: 16; MIC [31]: 1 µg/mL
4 | COc1ccc(N(CCC2CCCCN2C)C(C)C)cc1OC (racemic) | 2 µg/mL | 2 µg/mL | 2 µg/mL | 2 µg/mL | 2 µg/mL | 2 µg/mL | 2 µg/mL | 2 µg/mL | 2 µg/mL | 12.5 µg/mL | 12.5 µg/mL | 12.5 µg/mL | 12.5 µg/mL | 12.5 µg/mL | 100 ng/mL | 0.1 µg/mL | 0.1 µg/mL | 0.25 µg/mL | 0.25 µg/mL | 0.25 µg/mL | MIC [1]: 2 µg/mL; MIC [2]: 2 µg/mL; MIC [7]: 2 µg/mL; MIC [13]: 12.5 µg/mL; MIC [14]: 12.5 µg/mL; fold change (FC) [20]: 164; fold change (FC) [32]: 4; Ratio IC50 [21]: 2; MIC [22]: 0.1 µg/mL; MIC [26]: < 0.0156 µg/mL; MIC [27]: 0.25 µg/mL; MIC [31]: 0.25 µg/mL

— ChEMBL document CHEMBL3593164, “Rational Design and Synthesis of Thioridazine Analogues as Enhancers of the Antituberculosis Therapy” (J Med Chem, 2015)
